In data set [1] the test system is human cervical epitheloid carcinoma (HeLa) cells. Put plainly: Growth inhibition of HeLa cells. In kind it is cell-based. The settings on record: read-out: HeLa IC50, MTT after 7 d, triplicate. The essentials:
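Seeded at 1 × 10^4 cells/well, 1 h, then test compound 0–100 μM for 7 d. Freshly prepared MTT (5 mg/mL) added for 4 h, absorbance read at 570 nm (reference 630 nm). Triplicate, averaged; IC50 = 50% growth inhibition.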

Data set [2] has as its system unstimulated normal cells (resting lymphocytes, PBMC). Briefly: Growth inhibition of normal cells: resting lymphocytes. In kind it is cell-based. The note with it: read-out: lymph (resting) IC50; resting human lymphocytes (PBMC), MTT, 3 d. An outline of the steps:
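Human lymphocytes (PBMCs) from preservative-free heparinised peripheral blood, left unstimulated (no PHA-P), run like the HeLa MTT assay: 1 × 10^4 cells/well, test compound 0–100 μM, but exposure 3 d. Freshly prepared MTT (5 mg/mL) added for 4 h; absorbance at 570 nm (reference 630 nm). Triplicate; IC50 as 50% growth inhibition.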

Data set [3] concerns panel of 60 cancer cell lines. Briefly: DTP. The settings on record: for TGI range / TGI Δ: 60 cell lines (log scale). In kind it is cell-based.
Data set [4] is described as follows: in vivo hollow fiber studies.
A further data set deals with RPMI-8226. Put plainly: DTP 60-cell-line panel: RPMI-8226. Type of data set: cell-based. The settings on record: leukemia RPMI-8226, Tables 3, 4.
A further data set concerns leukemia SR cell line. Put plainly: DTP 60-cell-line panel: SR. In kind it is cell-based.
The test system of another data set is A549/ATCC. Put plainly: DTP 60-cell-line panel: A549/ATCC. Type of data set: cell-based. The note with it: nonsmall cell lung A549/ATCC, Tables 3, 4.
For the next data set, the system named is COLO 205. Briefly: DTP 60-cell-line panel: COLO 205. In kind it is cell-based. The settings on record: colon COLO205.
The test system of the next data set is KM12. Briefly: DTP 60-cell-line panel: KM12. In kind it is cell-based. The note with it: colon KM12; Table 3.
The test system of a further data set is UACC-62. Briefly: DTP 60-cell-line panel: UACC-62. In kind it is cell-based. The settings on record: melanoma UACC-62.
For the next data set, the system named is OVCAR-3. Put plainly: DTP 60-cell-line panel: OVCAR-3. In kind it is cell-based. The settings on record: ovarian OVCAR-3, Table 3.
Another data set relates to RXF393. Put plainly: DTP 60-cell-line panel: RXF393. Type of data set: cell-based. The note with it: renal RXF393, Table 3.
A short description of the next data set: stability in solution. In kind it is physicochemical. The settings on record: in solution (dichloromethane for 4).
For another data set, the system named is IGROV ovarian cell line. The settings on record: cited from earlier work.

Entries after “also recorded” stand apart in the source; their conditions may differ.

Take `S=C([S][Au-][P+](CCCCCC[P+]([Au-][S]C(=S)n1ncc2ccccc21)(c1ccccc1)c1ccccc1)(c1ccccc1)c1ccccc1)n1ncc2ccccc21` [Compound 12, Dinuclear Bis(indazol-1-yldithiocarbamato)-bis-(diphenylphosphino)hexane Gold(I)]: the IC50 in [1] worked out at 4.04 ± 0.49 µM; in [2], 37.7 ± 12.6 µM.
With `S=C([S][Au-][P+](CCC[P+]([Au-][S]C(=S)n1ncc2ccccc21)(c1ccccc1)c1ccccc1)(c1ccccc1)c1ccccc1)n1ncc2ccccc21` [Compound 9, Bis(indazol-1-yldithiocarbamato)-bis-(diphenylphosphino)propane Dinuclear Gold(I)], the results for the IC50 in data set [1] and in [2] were 3.38 ± 0.3 µM and 18.5 ± 3.88 µM, respectively.
In the case of `N.N.[Cl][Pt][Cl]` [cis-platin, reference compound], the IC50 in [1] stood at 0.45 ± 0.09 µM.
Take `S=C([S][Au-][P+](CCCCCC[P+]([Au-][S]C(=S)n1cccn1)(c1ccccc1)c1ccccc1)(c1ccccc1)c1ccccc1)n1cccn1` [Compound 10, Dinuclear Bis(pyrazol-1-yldithiocarbamato)-bis-(diphenylphosphino)hexane Gold(I)]: the values for the 50% inhibitory concentration (IC50) in data set [1] and in data set [2] were 0.51 ± 0.08 µM and 18.9 ± 5.66 µM, respectively. The molecule also displayed a TGI range in data set [3] of 2.28. Moreover, the “TGI Δ” value in data set [3] was 1.92. The activity in vivo result in data set [4] is on record as “not so great”. The GI50 came out at 0.19 µM with RPMI-8226; 0.19 µM in the data set with leukemia SR cell line (Tables 3, 4); 0.38 µM with A549/ATCC; 0.31 µM with COLO 205 (Tables 3, 4); 0.43 µM in the data set on KM12; 0.38 µM with UACC-62 (Tables 3, 4). In addition, the GI50 in the data set on OVCAR-3 stood at 0.7 µM; in the data set on RXF393, 0.45 µM. For the same molecule, the TGI in the data set with RPMI-8226 is 0.53 µM; with leukemia SR cell line (Tables 3, 4), 2.41 µM; in the data set with A549/ATCC, above 100 µM; in the data set with COLO 205 (Table 3) it was above 100 µM; with KM12 it was 1.73 µM; in the data set on UACC-62 (Table 3), above 100 µM. For the same molecule, in the data set with OVCAR-3, the TGI came to 14.20 µM. The CC50 in the data set on RPMI-8226 (read-out: LC50) is above 100 µM; in the data set on leukemia SR cell line (read-out: LC50, Tables 3, 4), above 100 µM; with A549/ATCC (read-out: LC50), above 100 µM; in the data set with COLO 205 (read-out: LC50, Tables 3, 4), above 100 µM; in the data set on UACC-62 (read-out: LC50, Tables 3, 4), above 100 µM; in the data set on OVCAR-3 (read-out: LC50), above 100 µM. For the same molecule, the CC50 in the data set with RXF393 (read-out: LC50) was above 100 µM.
For `Cc1cc(C)n(C(=S)[S][Au-][P+](c2ccccc2)(c2ccccc2)c2ccccc2)n1` [Compound 2, 3,5-dimethylpyrazolyl-1-dithiocarbamato-triphenylphosphinogold(I)], the figures for the IC50 in [1] and in data set [2] were 2.63 ± 0.1 µM and 9.53 ± 3.18 µM, respectively.
In the case of `Cc1cc(C)n(C(=S)[S][Au][PH](CCCCCC[PH]([Au][S]C(=S)n2nc(C)cc2C)(c2ccccc2)c2ccccc2)(c2ccccc2)c2ccccc2)n1` [Compound 11, Dinuclear Bis(3,5-dimethylpyrazol-1-yldithiocarbamato)-bis-(diphenylphosphino)hexane Gold(I)], the figures for the IC50 in data set [1] and in data set [2] were 0.14 ± 0.01 µM and 18.2 ± 15.9 µM, respectively. The molecule further gave a TGI range in [3] of 2.38. Besides, the “TGI Δ” value in data set [3] is given as 1.87. Also, in data set [3] (median over 60 cell lines (log scale)), the “GI50 MG-MID” value is on record as “–6.25”. Moreover, the activity in vivo entry in data set [4] is listed as “could not be delivered to the targets; also recorded: not so great”.
With `S=C([S][Au][PH](c1ccccc1)(c1ccccc1)c1ccccc1)n1ncc2ccccc21` [Compound 3, Indazolyl-1-dithiocarbamato-triphenylphosphinogold(I)], the IC50 came to 2.56 ± 0.17 µM in data set [1] and 14 ± 10.5 µM in data set [2].
For `S=C([S][Au][PH](CCC[PH]([Au][S]C(=S)n1cccn1)(c1ccccc1)c1ccccc1)(c1ccccc1)c1ccccc1)n1cccn1` [Compound 7, Bis(pyrazol-1-yldithiocarbamato)-bis-(diphenylphosphino)propane Dinuclear Gold(I)] the same measures were 3.07 ± 0.48 µM and 7.05 ± 2.02 µM.
For `S=C([S][Au][PH](CC[PH]([Au][S]C(=S)n1cccn1)(c1ccccc1)c1ccccc1)(c1ccccc1)c1ccccc1)n1cccn1` [Compound 4, Bis-(pyrazolyl-1-dithiocarbamato)-bis-(diphenylphosphino)ethane Dinuclear Gold(I)], the stability in solution result in the data set “stability in solution” is “readily transforming to the Au18 cluster”.
Turning to `CCN(CC)C(=S)[S][Au][PH](CC)(CC)CC` [[(Et3P)Au(S2CNEt2)]], the ID50 with IGROV ovarian cell line was 0.012 µg/mL.
For `Cc1cc(C)n(C(=S)[S][Au-][P+](CCC[P+]([Au-][S]C(=S)n2nc(C)cc2C)(c2ccccc2)c2ccccc2)(c2ccccc2)c2ccccc2)n1` [Compound 8, Bis(3,5-dimethylpyrazol-1-yldithiocarbamato)-bis-(diphenylphosphino)propane Dinuclear Gold(I)], the IC50 in [1] was found to be 6.96 ± 0.51 µM; in data set [2], 6.13 ± 2.92 µM.
Turning to `S=C([S][Au][PH](c1ccccc1)(c1ccccc1)c1ccccc1)n1cccn1` [Compound 1, Pyrazolyl-1-dithiocarbamato-triphenylphosphinogold(I)], the IC50 in [1] stood at 2.56 ± 0.12 µM; in [2], 9.05 ± 3.5 µM.

A word on the IC50: it is the concentration at which inhibition is half-maximal. The term GI50 denotes the concentration that inhibits growth by half. One may read the TGI as the concentration giving total growth inhibition.

These data come from article PMC3993921 (Inorganic Chemistry, 2014).
